Data reported in ChEMBL document CHEMBL1154846, “Micropeptins from an Israeli fishpond water bloom of the cyanobacterium Microcystis sp” (J Nat Prod, 2010).
Activity calls are given as the source filed them. No cut-off for these calls is given here.

Tests used:
[1] = Inhibition of chymotrypsin after 30 mins
Method in brief: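 Commercial chymotrypsin, 10 mg/mL stock in 0.05 M Tris-HCl/100 mM NaCl/1 mM CaCl2, pH 7.5. Sample (1 mg/mL DMSO stock) preincubated with enzyme in buffer at 37 °C for 10 min. Suc-Gly-Gly-p-nitroanilide substrate (1 mg/mL stock in Tris buffer) then added. Reaction kinetics followed at 405 nm, 37 °C, for 30 min.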

[2] = target: Chymotrypsin-like elastase family member 1 (Homo sapiens) (UniProt Q9UNI1); experiment: Inhibition of elastase after 20 mins
Method in brief: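 Elastase stock 75 mg/mL in 0.2 M Tris-HCl, pH 8. Sample (1 mg/mL DMSO stock) preincubated with enzyme in buffer at 30 °C for 20 min. N-Suc-Ala-Ala-Ala-p-nitroanilide substrate (1 mg/mL stock in Tris buffer) then added. Kinetics read at 405 nm, 37 °C, for 20 min.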

Prothrombin = Prothrombin (Homo sapiens, UniProt P00734); experiment: Inhibition of thrombin after 20 mins
Method in brief: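 Thrombin in 0.2 M Tris-HCl, pH 8, preincubated with sample (DMSO, 1 mg/mL stock) at 25 °C for 5 min. Z-Gly-Pro-Arg-4MβNA substrate (0.5 mg/mL stock in Tris buffer) then added. Reaction kinetics read at 405 nm, 37 °C, for 20 min; IC50 reported.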

[3] = Inhibition of trypsin after 30 mins
Method in brief: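 Trypsin stock 1 mg/mL in 0.05 M Tris-HCl/100 mM NaCl/1 mM CaCl2, pH 7.5. Sample (1 mg/mL DMSO stock) preincubated with enzyme at 37 °C for 10 min. BAPNA substrate (stock in 1:9 DMSO/Tris buffer) then added. Kinetics at 405 nm, 37 °C, for 30 min, giving IC50.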

Sequence of Chymotrypsin-like elastase family member 1 (Homo sapiens) (Q9UNI1 whole entry): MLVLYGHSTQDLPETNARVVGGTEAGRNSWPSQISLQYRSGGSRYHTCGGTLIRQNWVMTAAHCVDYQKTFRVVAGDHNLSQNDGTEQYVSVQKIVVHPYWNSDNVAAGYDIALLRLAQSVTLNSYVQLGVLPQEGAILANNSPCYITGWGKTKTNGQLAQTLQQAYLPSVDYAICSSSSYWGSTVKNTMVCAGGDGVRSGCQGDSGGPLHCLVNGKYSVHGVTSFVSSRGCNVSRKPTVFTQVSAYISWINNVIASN

Row | SMILES | Activity [1] | Activity [2] | Activity (Prothrombin) | IC50 [3] | IC50 (Prothrombin)
1 | CC[C@H](C)[C@@H]1NC(=O)[C@H](Cc2ccccc2)N(C)C(=O)[C@H]([C@@H](C)CC)N2C(=O)[C@H](CC[C@H]2OC)NC(=O)[C@H](CCCNC(=N)N)NC(=O)[C@@H](N)[C@@H](C)OC1=O | inactive | inactive | inactive |  | 
2 | CC[C@H](C)[C@@H]1NC(=O)[C@H](Cc2ccccc2)N(C)C(=O)[C@H]([C@@H](C)CC)N2C(=O)[C@H](CC[C@H]2O)NC(=O)[C@H](CCCNC(=N)N)NC(=O)[C@@H](NC(=O)[C@H](O)COS(=O)(=O)O)[C@@H](C)OC1=O [CYANOPEPTOLIN S] | inactive | inactive | inactive | 4.1 µM | 
3 | CC[C@H](C)[C@@H]1NC(=O)[C@H](Cc2ccccc2)N(C)C(=O)[C@H]([C@@H](C)CC)N2C(=O)[C@H](CC[C@H]2OC)NC(=O)[C@H](CCCNC(=N)N)NC(=O)[C@@H](NC(=O)[C@@H](CO)OS(=O)(=O)O)[C@@H](C)OC1=O | inactive | inactive | inactive | 7.4 µM | 
4 | CC[C@H](C)[C@@H]1NC(=O)[C@H](Cc2ccccc2)N(C)C(=O)[C@H]([C@@H](C)CC)N2C(=O)[C@H](CC[C@H]2O)NC(=O)[C@H](CCCNC(=N)N)NC(=O)[C@@H](NC(=O)[C@@H](CO)OS(=O)(=O)O)[C@@H](C)OC1=O | inactive | inactive | inactive | 24.2 µM | 
5 | CC[C@H](C)[C@@H]1NC(=O)[C@H](Cc2ccccc2)N(C)C(=O)[C@H]([C@@H](C)CC)N2C(=O)[C@H](CC[C@H]2O)NC(=O)[C@H](CCCN=C(N)N)NC(=O)[C@@H](NC(=O)[C@@H](COS(=O)(=O)O)OS(=O)(=O)O)[C@@H](C)OC1=O [CYANOPEPTOLIN SS] |  |  |  |  | 45.2 µM
6 | CC[C@H](C)[C@@H]1NC(=O)[C@H](Cc2ccccc2)N(C)C(=O)[C@H]([C@@H](C)CC)N2C(=O)[C@H](CC[C@H]2OC)NC(=O)[C@H](CCCNC(=N)N)NC(=O)[C@@H](NC(=O)[C@H](O)CO)[C@@H](C)OC1=O | inactive | inactive |  | 0.6 µM | 52.9 µM
7 | CC[C@H](C)[C@@H]1NC(=O)[C@H](Cc2ccccc2)N(C)C(=O)[C@H]([C@@H](C)CC)N2C(=O)[C@H](CC[C@H]2OC)NC(=O)[C@H](CCCNC(=N)N)NC(=O)[C@@H](NC(=O)[C@H](O)COS(=O)(=O)O)[C@@H](C)OC1=O | inactive | inactive | inactive | 1.5 µM | 
8 | CC[C@H](C)[C@@H]1NC(=O)[C@H](Cc2ccccc2)N(C)C(=O)[C@H]([C@@H](C)CC)N2C(=O)[C@H](CC[C@H]2O)NC(=O)[C@H](CCCNC(=N)N)NC(=O)[C@@H](NC(=O)[C@@H](COS(=O)(=O)O)OS(=O)(=O)O)[C@@H](C)OC1=O [CYANOPEPTOLIN SS] | inactive | inactive |  | 2.9 µM | 
9 | CC[C@H](C)[C@@H]1NC(=O)[C@H](Cc2ccccc2)N(C)C(=O)[C@H]([C@@H](C)CC)N2C(=O)[C@H](CC[C@H]2O)NC(=O)[C@H](CCCNC(=N)N)NC(=O)[C@@H](NC(=O)[C@H](O)CO)[C@@H](C)OC1=O | inactive | inactive | inactive | 2.6 µM | 
10 | CC[C@H](C)[C@@H]1NC(=O)[C@H](Cc2ccccc2)N(C)C(=O)[C@H]([C@@H](C)CC)N2C(=O)[C@H](CC[C@H]2OC)NC(=O)[C@H](CCCNC(=N)N)NC(=O)[C@@H](NC(=O)[C@@H](COS(=O)(=O)O)OS(=O)(=O)O)[C@@H](C)OC1=O | inactive | inactive | inactive | 1.6 µM | 
